# Experimental data reported in PubChem BioAssay AID635 (SRMLSC, 2007).
# About 40 (3%) of roughly 1,300 compounds were called active. The rule behind the calls is not given here. A selection follows. Entries with a potency or affinity are not part of this list.
# Test: growth inhibition of wild-type E. coli BW25113 pool, dose response, OD615 (AID 635)
# Details: pooled mutant strains; at 100 µM (top of the series)
# How it was run: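 times: 20 h, 37 °C growth with compound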
row,SMILES,growth inhibition
1,CC1CCN(S(=O)(=O)c2cccc(C(=O)NCc3cccs3)c2)CC1,0.28% (inactive)
2,CC(C)c1ccc(Nc2nc(NCc3ccco3)nc(N3CCOCC3)n2)cc1,-1.77% (inactive)
3,OCCn1c(-c2ccc3c(c2)OCO3)csc1=Nc1ccccc1,-0.74% (inactive)
4,CN(Cc1ccccc1)C(=O)CSc1nc2ccccc2c(=O)n1Cc1ccco1,4.9% (inactive)
5,CCCCOn1c(C)c(C(=O)OCC)c2c3nonc3ccc21,2.87% (inactive)
6,CCOc1ccc(OCCSc2nnnn2C2CCCCC2)cc1,2.59% (inactive)
7,Cc1noc(C)c1S(=O)(=O)N(CCc1ccccc1)Cc1ccccc1,3.25% (inactive)
8,CCOC(=O)c1sc(NC(=O)CSc2n[nH]c(-c3ccccc3)n2)c(C#N)c1C,1.14% (inactive)
9,CCn1cc(C(=O)NC2CCCCC2C)c(=O)c2ccc(C)nc21 (configuration not stated),7.04% (inactive)
10,O=C(c1cc2ccccc2o1)N1CCN(c2ccccc2Cl)CC1,-2.73% (inactive)
11,CCOC(=O)c1cn(CC)c2cc(N3CCSCC3)c(F)cc2c1=O,3.43% (inactive)
12,CC(=O)c1c(O)cc(C)n(Nc2nc(C)cc(C)n2)c1=O,-5.46% (inactive)
13,CCN(C(=O)c1ccc(C(C)(C)C)cc1)c1nnc(Cn2nnc3ccccc32)s1,2.41% (inactive)
14,CCn1cc(C(=O)O)c(=O)c2cc(OC)ccc21,-5.37% (inactive)
15,Cc1cccc(S(=O)(=O)Nc2nc3ccccc3nc2NCc2ccco2)c1,2.5% (inactive)
16,COc1ccc(C(=O)Nn2cnc3scc(-c4cccs4)c3c2=O)c(O)c1,0.89% (inactive)
17,CCn1c2ccccc2c2nnc(SCc3ccccc3)nc21,-4.04% (inactive)
18,Cc1cc(C)c(C#N)c(SCC(=O)OC2CCCCC2)n1,4.58% (inactive)
19,O=S(=O)(Nc1cc(Cl)ccc1N1CCCCC1)c1cccs1,3.05% (inactive)
20,COCCCN1C(=O)c2[nH]nc(-c3ccccc3O)c2C1c1ccc(Cl)cc1 (configuration not stated),-4.43% (inactive)
21,Cc1ccc(C2C(S(C)(=O)=O)=C(O)C(=O)N2c2ccccc2)cc1 (configuration not stated) (tested in a mixture with another compound),3.27% (inactive)
22,CCCCn1nc(NC(=O)c2cccs2)c2cc3ccccc3nc21,-3.62% (inactive)

row,SMILES,growth inhibition
1,CCC(C(=O)Nc1ccccc1OC)n1c(C(=O)OC)cc2ccsc21 (configuration not stated),2.88% (inactive)
2,COc1ccc(CN(C(=O)CN2C(=O)COc3ccccc32)C2CCCC2)c(OC)c1,6.95% (inactive)
3,c1ccc(-c2oc3ncnc(NCCCn4ccnc4)c3c2-c2ccccc2)cc1,13.2% (inactive)
4,CCn1cc(C(=O)Nc2nncs2)c(=O)c2cc(F)c(N3CCN(C(=O)c4ccco4)CC3)cc21,15.6% (inactive)
5,Cc1ccc(CN2C(=O)NC(=O)C3(Cc4c(nc5ccccn5c4=O)N4CCCCCC43)C2=O)cc1 (configuration not stated),-2% (inactive)
6,Cc1ccc(SCC(=O)N(Cc2nc(-c3ccccc3)no2)C(C)C)cc1,3.99% (inactive)
7,CCOC(=O)c1ccc(NC(=O)CCc2nc(-c3ccccc3Cl)no2)cc1,-0.84% (inactive)
8,N#Cc1cn(Cc2cccc(Cl)c2)c2ccccc12,7.22% (inactive)
9,COc1ccc(-c2[nH]c(-c3cccc(OC)c3)nc2SCC(=O)NCc2ccco2)cc1,-2.87% (inactive)
10,c1ccc(CCN2CCN(c3ncnc4c3cnn4-c3ccccc3)CC2)cc1,6.43% (inactive)
11,Cc1ccc2c3c1C1(C(=O)N3C(C)(C)CC2C)C(C#N)=C(N)Oc2cc(O)ccc21 (configuration not stated),4.82% (inactive)
12,CCn1c(CNc2cccc(Cl)c2)nnc1SCC(=O)OC1CCCCC1,1.08% (inactive)
13,CC(C)c1nnc(NC(=O)c2c(O)c3cccc4c3n(c2=O)CC4)s1,-11% (inactive)
14,COc1cccc(-c2csc(N3CCN(C(=O)C4CCCCC4)CC3)n2)c1,-1.87% (inactive)
15,COc1cccc(-c2cc(C(=O)N3CC4(C)CC3CC(C)(C)C4)no2)c1 (configuration not stated),0.09% (inactive)
16,CCCCN1C(=O)C2ON(c3ccccc3C)C(c3ccco3)C2C1=O (configuration not stated),3.87% (inactive)
17,Cc1ccc(SC/C(O)=C(\C#N)c2nc3ccccc3s2)cc1,0.79% (inactive)
18,Cc1cc(NC(=O)Cn2nnc3sc4c(c3c2=O)CCC(C(C)(C)C)C4)no1 (configuration not stated),-1.22% (inactive)
19,N#Cc1ccc(NC(=O)Nc2ccc(Cl)cc2)cc1,12.7% (inactive)
20,O=c1n(Cc2ccccc2)c2cc(Cl)cnc2n1Cc1ccccc1,-2.48% (inactive)
21,CC(=O)Nc1cccc(NC(=O)c2oc3ccccc3c2C)c1,2.78% (inactive)
22,O=C(Nc1cccc(C(F)(F)F)c1)N1CCC(c2nc(-c3ccc(F)cc3)no2)CC1,-2.79% (inactive)

row,SMILES,growth inhibition
1,Cc1ccc(C(c2nnnn2CCc2ccccc2)N2CCSCC2)cc1 (configuration not stated),-0.97% (inactive)
2,COc1cc(-c2nc(Cc3ccccc3Cl)no2)cc(OC)c1OC,-4.44% (inactive)
3,N#Cc1c(N)oc(-c2ccc3c(c2)OCO3)c1-c1ccc2c(c1)OCO2,1.41% (inactive)
4,CCc1ccc2oc(=O)cc(CN(C)Cc3ccccc3)c2c1,0.54% (inactive)
5,O=C(CSc1nnnn1C1CCCCC1)Nc1nc2c(s1)CCCC2,-0.43% (inactive)
6,Cc1cc(=O)[nH]c(SCC(=O)Nc2nc(-c3ccccc3)cs2)n1,4.29% (inactive)
7,CC1(C)CC(=O)C=C(NCCN2CCN(C(=O)Nc3ccc(Cl)c(Cl)c3)CC2)C1,3.54% (inactive)
8,CC(C)OCCCNc1ncnc2c1[nH]c1ccc(F)cc12,-0.56% (inactive)
9,O=C(COc1ccccc1)Nc1nnc(-c2ccc(Cl)s2)o1,2.47% (inactive)
10,CCOC(=O)c1ccc(-n2[nH]c(-c3ccccc3)cc2=O)cc1,-2.7% (inactive)
11,CCCCOc1ccc(S(=O)(=O)N2CCCCCC2)cc1,3.61% (inactive)
12,CC(C)CCOC(=O)c1c(N)n(CC2CCCO2)c2nc3ccccc3nc12 (configuration not stated),4.63% (inactive)
13,CN1/C(=C\C(=O)COc2ccc3c(c2)OCO3)C(C)(C)c2ccccc21,-6.25% (inactive)
14,Cc1ccc(CN2CCSc3ccc(C(=O)N4CCN(c5ncccn5)CC4)cc32)cc1,-4.07% (inactive)
15,Cc1ccc2nc(NC(=O)CNS(=O)(=O)c3ccc(Br)s3)sc2c1,1.78% (inactive)
16,COc1ccc(Oc2cn[nH]c2-c2ccc(O)cc2O)cc1,-1.15% (inactive)
17,COc1ccc(S(=O)(=O)N(Cc2cccs2)C2CCCC2)cc1,3.24% (inactive)
18,COC(=O)c1[nH]c2cccc(OC)c2c1NC(=O)CN1CC2(C)CC1CC(C)(C)C2 (configuration not stated),1.93% (inactive)
19,COc1ccc(-c2csc(NCc3ccco3)n2)cc1C,-4.35% (inactive)
20,CCOC(=O)c1cn(CC)c2cc(N3CCCCC3)c(F)cc2c1=O,-1.4% (inactive)
21,N#Cc1ccc(CSc2nnc(-c3cccs3)n2-c2ccccc2)cc1,-1.14% (inactive)
22,Cc1ccc2[nH]c(=O)c(C(c3nnnn3C3CCCC3)N(Cc3cccnc3)Cc3ccco3)cc2c1 (configuration not stated),0.6% (inactive)

row,SMILES,growth inhibition
1,CC(C)C(C(=O)NCc1ccco1)N(C(=O)CNS(=O)(=O)c1ccc(Cl)cc1)C1CCCC1 (configuration not stated),-9.91% (inactive)
2,Cn1cccc1C(=O)Nc1nc(-c2ccccn2)cs1,1.36% (inactive)
3,COc1cc(NS(=O)(=O)c2ccc(NC(=O)COc3ccccc3Cl)cc2)nc(OC)n1,-7.59% (inactive)
4,COc1ccc(Cn2c(=O)sc3ccccc32)cc1,2.87% (inactive)
5,Cc1onc(-c2ccccc2)c1C(=O)Nc1nnc(N(C)Cc2ccccc2)s1,-4.99% (inactive)
6,CCOC(=O)c1c(NS(=O)(=O)c2cccc(OC)c2)sc2c1CCC2,0.74% (inactive)
7,CC1CN(c2oc(COc3ccc(Cl)cc3Cl)nc2C#N)CC(C)O1 (configuration not stated),-5.37% (inactive)
8,CC1CCCC(C)N1C(=O)CN1C(=O)C(C)(C)Oc2ccc(C(=O)NC3CCCCC3)cc21 (configuration not stated),-0.3% (inactive)
9,CCN(CCCNC(=O)c1[nH]c(C)c(C(C)=O)c1C)c1cccc(C)c1,1.22% (inactive)
10,CCc1nc(N2CCCCC2)c2oc3ccccc3c2n1,-3.08% (inactive)
11,Cn1c(-c2ccc3c(c2)OCO3)cnc1N,-1.76% (active)
12,c1ccc2oc(SCc3nc4ccccc4s3)nc2c1,-0.66% (inactive)
13,CC(C)C(c1nnnn1C1CCCC1)N1c2ccccc2CC1C (configuration not stated),0.18% (inactive)
14,O=C(Nc1nc(-c2ccccc2)cs1)c1cccs1,-1.94% (inactive)
15,Cc1cc(Cl)cc(C)c1OCCCCn1ccnc1,8.19% (inactive)
16,CCOC(=O)c1ccc(N2C(=O)c3n[nH]c(C)c3C2c2ccc(OC)cc2OC)cc1 (configuration not stated),-0.55% (inactive)
17,COc1ccc(OCC(O)Cn2c(=N)n(Cc3ccccc3)c3ccccc32)cc1 (configuration not stated),12.8% (inactive)
18,Cc1ccccc1OCCCN1C(=O)C(=O)c2cccc(C)c21,-1.21% (inactive)
19,CCn1nc(-c2ccccc2)nc2c(=O)n(C)c(=O)nc1-2,1.94% (inactive)
20,Cc1ccc(Cl)cc1NC(=O)CC(O)(C(F)(F)F)C(F)(F)F,15.3% (inactive)
21,O=C(COc1ccccc1)Nc1ccccc1N1CCCCC1,-2.29% (inactive)
22,CCOc1ccc(-c2nc(C#N)c(N3CCCCCC3)o2)cc1,-1.95% (inactive)

row,SMILES,growth inhibition
1,CN(C1CCCCC1)S(=O)(=O)c1ccc(NC(=O)c2ccc(Br)o2)cc1,-1.39% (inactive)
2,OC(COc1ccc(Cl)c2ccccc12)CN1CCN(c2ccccn2)CC1 (configuration not stated),-3.05% (inactive)
3,Fc1ccc(Br)cc1C1C=C(c2ccc(Br)s2)Nc2ncnn21 (configuration not stated),-4.11% (inactive)
4,N=C(N)c1c(O)n(C2CCCCC2)c(=O)n(C2CCCCC2)c1=O,3.33% (inactive)
5,O=C(c1ccc(COc2c(F)c(F)cc(F)c2F)o1)N1CCN(c2ccc(Cl)cc2)CC1,-6.87% (inactive)
6,Cc1cc(NC(=O)C2CCCCC2)nc2c1c(=O)oc1ccccc12,-2.5% (inactive)
7,Cc1cc(C)c(O)c(-c2cc(C(=O)Nc3ccc(S(=O)(=O)N4CCOCC4)cc3)[nH]n2)c1,3.2% (inactive)
8,COc1ccc(NS(=O)(=O)c2ccc3oc(Nc4ccc5c(c4)OCCO5)nc3c2)cc1,-4.76% (inactive)
9,COc1cccc(NC(=O)N2CCN(c3cccc(C)c3C)CC2)c1,-2.15% (inactive)
10,CCOC(=O)c1cnc(-n2nc(C)cc2C)nc1NCc1ccccc1,0.66% (inactive)
11,O=C(c1cccs1)N(Cc1nc2sc3c(c2c(=O)[nH]1)CCCC3)C1CCCC1,-3.44% (inactive)
12,CCOC(=O)C1CCN(C(c2cccnc2)c2c(NC(=O)c3ccco3)sc(C)c2C)CC1 (configuration not stated),-3.15% (inactive)
13,CCOc1ccc2nc(NC(=O)C(CC)Sc3nc(C)cc(=O)[nH]3)sc2c1 (configuration not stated),0.31% (inactive)
14,CCOC(=O)Cc1ccc(NS(=O)(=O)c2ccc(SC)cc2)cc1,0.18% (inactive)
15,CCCn1nnnc1NC(=O)CSc1ccc(Cl)cc1,1.76% (inactive)
16,O=C1OC(c2ccc(O)cc2)(c2ccc(O)cc2)c2ccccc21,0.54% (inactive)
17,N#Cc1c(NC(NC(=O)c2ccco2)C(=O)c2ccccc2)sc2c1CCCC2 (configuration not stated),1.57% (inactive)
18,O=S(=O)(N1CCCCC1)n1c(Cc2ccccc2)nc2ccccc21,2.59% (inactive)
19,CCOc1cccc(NC(=O)C2CC(=O)N(C)C(=Nc3cccc(F)c3)S2)c1 (configuration not stated),-8.98% (inactive)
